Source: publication PMC6217654 (ACS Omega, 2018)

Columns and labels:
plasma TSH level = assay: TSH releasing activity after oral administration in rats; format: in vivo; details: rat
Outline: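 Male Sprague-Dawley rats (258–320 g, n ≥ 4, fed), dosed p.o. at 0.1 or 1 mg/2 mL/kg in water. Blood taken by decapitation at scheduled times, clotted 30 min at 25 °C, centrifuged for serum. TSH measured by [125I] rat TSH assay kit with magnetic separation. Mean ± SD.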

[1] = PK of TRH and 79 after oral administration to fasted conscious rats; format: in vivo, rat
Outline: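 Male Wistar rats (10–11 weeks, 230–274 g, n ≥ 4), fasted from the evening before dosing to the 12 h sample. Jugular cannula placed under isoflurane 2–3 days before. Single p.o. dose of 40 mg/4 mL/kg in saline. Heparinized blood (~0.3 mL) drawn via cannula; plasma deproteinized with methanol; HPLC with UV absorbance detection. Cmax, Tmax, AUC0–8h given as mean ± SD.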

[2] = tested on: reserpine-induced hypothermia mice; assay: Antagonistic effect on reserpine-induced hypothermia in mice; format: in vivo; details: p.o.
Outline: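 Male ddY mice (bought at 6 weeks, 1-week quarantine, ~25 °C). Reserpine 3 mg/kg s.c.; mice with rectal temperature ≤30 °C about 18 h later were used. Test compound in saline p.o. at 5 μmol/kg, TRH at 50 μmol/kg, saline controls. Rectal temperature by thermistor before and up to 7 h post-dose. Trapezoidal AUC0–7h, with saline AUC subtracted. Mean ± SD, ≥3 animals.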

[3] = tested on: rats with Ara-C-induced cerebellar damage; assay: Ara-C-induced cerebellar ataxia in rats, open field fall index; format: in vivo, rat; details: 79 10 and 30 mg/kg p.o. once daily for 7 days, vs control
CYP2C8 = molecular target: T1, CYP2C8 (Homo sapiens, UniProt P10632); assay: Direct CYP inhibition, CYP2C8; format: in vitro ADME
T1 sequence (P10632 1-490): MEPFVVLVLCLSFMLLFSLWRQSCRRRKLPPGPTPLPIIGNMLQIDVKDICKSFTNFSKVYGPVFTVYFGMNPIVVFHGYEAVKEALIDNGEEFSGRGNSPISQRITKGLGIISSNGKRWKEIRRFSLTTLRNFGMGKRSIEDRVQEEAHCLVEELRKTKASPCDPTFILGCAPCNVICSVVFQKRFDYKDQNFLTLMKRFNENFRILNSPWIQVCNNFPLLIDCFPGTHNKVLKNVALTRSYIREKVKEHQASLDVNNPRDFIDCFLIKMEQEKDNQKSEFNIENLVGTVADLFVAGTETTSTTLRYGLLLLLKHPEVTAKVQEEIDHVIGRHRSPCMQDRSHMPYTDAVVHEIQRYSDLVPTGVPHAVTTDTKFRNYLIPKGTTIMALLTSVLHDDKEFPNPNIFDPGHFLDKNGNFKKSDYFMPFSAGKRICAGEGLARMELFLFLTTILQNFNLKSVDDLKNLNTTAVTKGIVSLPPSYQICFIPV

human TRH-R = details: read-out: Ki for human TRH-R; in vitro binding, reported previously; cited from earlier work
[4] = Stability in rat plasma, cerebrum and cerebellum homogenate at 37 °C; format: in vitro ADME; details: for compound remaining, cerebellum: rat cerebellum homogenate; for compound remaining, cerebrum: rat cerebrum homogenate; for compound remaining, plasma: rat plasma
rats = assay: Acute lethal dose, single oral administration in rats; format: in vivo, rat
[5] = tested on: CYP1A2, CYP2A6, CYP2B6, CYP2C9, CYP2C19, CYP2D6, CYP2E1, CYP3A4/5, CYP4A11; assay: Direct CYP inhibition, 10 CYP enzymes; format: in vitro ADME; details: human
[6] = tested on: CYP1A2, CYP2A6, CYP2B6, CYP2C8, CYP2C9, CYP2C19, CYP2D6, CYP2E1, CYP3A4/5, CYP4A11; assay: Direct CYP inhibition, 10 CYP enzymes; format: in vitro ADME; details: human
[7] = male, Wistar, rat, plasma, po, 40 mg/kg

C[C@@H]1OC(=O)N[C@@H]1C(=O)N[C@@H](Cc1cscn1)C(=O)N1CCC[C@H]1C [Compound 79, 1-{N-[(4S,5S)-(5-Methyl-2-oxooxazolidine-4-yl)carbonyl]-3-(thiazol-4-yl)-L-alanyl}-(2R)-2-methylpyrrolidine trihydrate]
plasma TSH level (plasma TSH level; p.o. 0.1 mg/kg, at 0.5 h): 46.8 ng/mL | plasma TSH level (plasma TSH level; p.o. 1 mg/kg, at 0.5 h): 80.4 ng/mL | plasma TSH level (plasma TSH level; p.o. 0.1 and 1 mg/kg, at 24 h): recovered to vehicle levels | Cmax and AUC0–8h relative to TRH ([1]; fasted rats, p.o. 40 mg/kg): over 12 times | AUC(0-t) [1, 7]: 817 ± 349 ng·h/mL | Cmax [1, 7]: 636 ± 232 ng/mL | Tmax [1, 7]: 15 min | rectal temperature compared with saline levels ([2]; 79 5 μmol/kg from 2 to 7 h, TRH 50 μmol/kg from 0 to 7 h): > 2.5 °C | rectal temperature ΔAUC0–7h = AUC0–7h(compounds) – AUC0–7h(saline) ([2]; reserpine-induced hypothermia mice, TRH 50 μmol/kg, 79 5 μmol/kg): 28.0 ± 4.3 °C·h | rectal temperature AUC0–7h ([2]; reserpine-induced hypothermia mice, TRH 50 μmol/kg, 79 5 μmol/kg, mean ± SD): 233.4 ± 4.3 °C·h | fall index [3]: significant decrease | inhibition at 300 μM (CYP2C8): ~20% | Ki (human TRH-R): 702 nM | compound remaining, cerebellum ([4]; 15 min): 100 ± 0.0% | compound remaining, cerebellum ([4]; 30 min): 99.9 ± 0.0% | compound remaining, cerebellum ([4]; 60 min): 99.7 ± 0.0% | compound remaining, cerebellum ([4]; 120 min): 99.6 ± 0.1% | compound remaining, cerebellum ([4]; 180 min): 99.5 ± 0.1% | compound remaining, cerebrum ([4]; 15 min): 100.2 ± 0.2% | compound remaining, cerebrum ([4]; 30 min): 100.2 ± 0.1% | compound remaining, cerebrum ([4]; 60 min): 100.3 ± 0.1% | compound remaining, cerebrum ([4]; 120 min): 99.9 ± 0.1% | compound remaining, cerebrum ([4]; 180 min): 99.7 ± 0.1% | compound remaining, plasma ([4]; 15 min): 100 ± 0.1% | compound remaining, plasma ([4]; 30 min): 99.8 ± 0.1% | compound remaining, plasma ([4]; 60 min): 99.6 ± 0.3% | compound remaining, plasma ([4]; 120 min): 99.8 ± 0.2% | compound remaining, plasma ([4]; 180 min): 99.8 ± 0.1% | acute lethal dose (rats): over 2000 mg/kg | inhibition at 300 μM [5]: ≤ 10% | inhibition at 300 μM [6]: ≤ 50%
